Measurements taken from publication PMC10798293 (Journal of Enzyme Inhibition and Medicinal Chemistry, 2024).
Entries after “also recorded” stand apart in the source; their conditions may differ. One block for each molecule: values may come before it.

Columns and labels:
[1] = biological target: T1, SaSDH (Staphylococcus aureus shikimate dehydrogenase) (Staphylococcus aureus, UniProt Q5HFG5); assay: SaSDH enzyme inhibition; format: biochemical; conditions: for IC50: 1 mM SHK, 1.54 ng SaSDH, pH 9.0, 37 °C, 30 min; for Mode of inhibition: with respect to SHK
T1 sequence (Q5HFG5 1-268): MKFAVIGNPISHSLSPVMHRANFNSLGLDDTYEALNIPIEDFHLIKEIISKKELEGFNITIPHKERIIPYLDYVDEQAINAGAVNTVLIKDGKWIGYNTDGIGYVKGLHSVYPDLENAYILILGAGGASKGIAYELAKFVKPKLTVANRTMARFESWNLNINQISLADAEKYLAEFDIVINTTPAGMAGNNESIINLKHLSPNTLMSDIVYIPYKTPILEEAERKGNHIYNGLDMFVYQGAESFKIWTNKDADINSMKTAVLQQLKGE

[2] = tested on: S. aureus; assay: Growth / time-kill curves; format: cell-based, Staphylococcus aureus; conditions: inhibitor at MIC: 50 μg/mL (-)-gallocatechin gallate, 250 μg/mL rhodiosin
[3] = tested on: S. aureus; assay: Cell membrane integrity, Calcein AM/PI staining; format: cell-based, Staphylococcus aureus; conditions: MIC, 37 °C, 3 h
[4] = tested on: S. aureus; assay: Scanning electron microscopy of bacterial morphology; format: cell-based, Staphylococcus aureus; conditions: MIC and 1/2 MIC, 1.5 h
[5] = tested on: S. aureus; assay: S. aureus susceptibility, micro-broth two-fold serial dilution; format: cell-based, Staphylococcus aureus
[6] = biological target: T2, SaSDH (Staphylococcus aureus, UniProt Q5HFG5); assay: Isothermal titration calorimetry; format: binding; conditions: ITC, 100 mM Tris-HCl pH 9.0, 25 °C
T2 sequence (Q5HFG5 1-268): T1 sequence (Q5HFG5 1-268)

[7] = biological target: T2, SaSDH; assay: SaSDH enzyme activity and kinetic parameters for substrates; format: biochemical; conditions: substrate varied, co-substrate at saturation, pH 9.0, 37 °C
Outline: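 His-tagged SaSDH (pET-28a(+), E. coli BL21(DE3)pLysS, IPTG induction, Ni-NTA purified). Reverse reaction: NADP+-dependent SHK oxidation, 1.54 ng enzyme, 100 mM Tris-HCl pH 9.0, 37 °C, enzyme-started; A340 every minute for 60 min.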

Molecule: CC=C1[C@H](O[C@@H]2O[C@H](CO)[C@@H](O)[C@H](O)[C@H]2O)OC=C(C(=O)OC)[C@H]1CC(=O)OC[C@H]1O[C@@H](OCCc2ccc(O)cc2)[C@H](O)[C@@H](O)[C@@H]1O (stereo in doubt) [Specneuzhenide]
IC50 ([1]; 1 mM NADP): < 100 µM

Molecule: O=C(OC[C@H]1O[C@@H](OC(=O)c2cc(O)c(O)c(O)c2)[C@H](OC(=O)c2cc(O)c(O)c(O)c2)[C@@H](OC(=O)c2cc(O)c(O)c(O)c2)[C@@H]1OC(=O)c1cc(O)c(O)c(O)c1)c1cc(O)c(O)c(O)c1 [Pentagalloylglucose]
IC50 ([1]; IC50, 1 mM NADP): < 100 µM
Antibacterial activity (in words) [5]: antibacterial activities

Molecule: C[C@@H]1O[C@@H](OC[C@H]2O[C@@H](Oc3c(-c4ccc(OCCO)c(OCCO)c4)oc4cc(OCCO)cc(O)c4c3=O)[C@H](O)[C@@H](O)[C@@H]2O)[C@H](O)[C@H](O)[C@H]1O [Troxerutin, reference compound]
IC50 ([1]; IC50, 1 mM NADP): < 100 µM

Molecule: Rhodiosin
Mode of inhibition ([1]; Lineweaver-Burke plots): competitive inhibition
Mode of inhibition ([1]; Lineweaver-Burke plots, listed as rhodiosin): competitive inhibitor
Effect on S. aureus growth (time-kill curves) [2]: completely inhibited S.aureus growth
Cell membrane integrity (PI-labeled bacteria) [3]: cell membrane destruction
Bacterial morphology by SEM [4]: cell disintegration, cell surface fracturing and wrinkling
Antibacterial activity (in words) [5]: antibacterial activities

Further lines, with some results ahead:

IC50 ([1]; 1 mM NADP): < 100 µM
Ki ([1]; Lineweaver-Burke plots, SHK varied 0.25-4 mM): 2.47 µM
Kd [6]: 44.6 µM
Molecule: O=C(O[C@@H]1Cc2c(O)cc(O)cc2O[C@H]1c1cc(O)c(O)c(O)c1)c1cc(O)c(O)c(O)c1 [(-)-Gallocatechin gallate]
Mode of inhibition ([1]; Lineweaver-Burke plots): uncompetitive inhibition; also recorded: uncompetitive inhibitor
Effect on S. aureus growth (time-kill curves) [2]: slow bacterial growth
Cell membrane integrity (PI-labeled bacteria) [3]: cell membrane destruction
Bacterial morphology by SEM [4]: cell disintegration, cell surface fracturing and wrinkling
Antibacterial activity (in words) [5]: antibacterial activities

IC50 ([1]; 1 mM NADP): < 100 µM
Molecule: COc1ccc([C@@H]2CC(=O)c3c(O)cc(O[C@@H]4O[C@H](CO[C@@H]5O[C@@H](C)[C@H](O)[C@@H](O)[C@H]5O)[C@@H](O)[C@H](O)[C@H]4O)cc3O2)cc1O [Hesperidin]

Km [7]: 98.2 µM
Vmax [7]: 3.785 mM/min/µg
Molecule: NC(=O)c1ccc[n+]([C@@H]2O[C@H](COP(=O)([O-])OP(=O)(O)OC[C@H]3O[C@@H](n4cnc5c(N)ncnc54)[C@H](OP(=O)(O)O)[C@@H]3O)[C@@H](O)[C@H]2O)c1 [NADP^+]

Km [7]: 46.1 µM
Vmax [7]: 3.362 mM/min/µg
Molecule: O=C(O)C1=C[C@@H](O)[C@@H](O)[C@H](O)C1 [SHK, shikimate]
